The term Kd denotes the concentration at which binding is half-saturated. High values mean lower affinity, low ones higher affinity.

Residue numbers refer to the chain shown, from its start. The source made the active and inactive calls. The calls are words filed in the database; no cut-off is given here.

The text below walks through data of ChEMBL document CHEMBL4017530, “Mind the Metal: A Fragment Library-Derived Zinc Impurity Binds the E2 Ubiquitin-Conjugating Enzyme Ube2T and Induces Structural Rearrangements” (J Med Chem, 2017).

Assay [1] concerns T1, Ubiquitin-conjugating enzyme E2 T (Homo sapiens), Q9NPD8 [C86K,K91R,K95R].
T1 sequence (whole entry): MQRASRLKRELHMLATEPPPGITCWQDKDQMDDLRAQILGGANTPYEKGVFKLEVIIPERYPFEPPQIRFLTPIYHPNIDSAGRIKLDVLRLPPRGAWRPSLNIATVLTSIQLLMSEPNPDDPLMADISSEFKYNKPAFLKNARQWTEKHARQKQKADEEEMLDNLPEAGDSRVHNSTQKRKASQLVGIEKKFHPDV
Nature of the assay: (§1) Binding affinity to N-terminally 6xHis-Smt3 tagged FANCL RING fused human Ube2T C86K/K91R/K95R mutant expressed in Escherichia coli by ITC method. The method in brief:
(§2)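 Titrations at 25 °C with stirring at 750 rpm in 100 mM Tris pH 8.0, 100 mM NaCl, 0.5 mM TCEP. Protein at approximately 50 μM. Titrant-into-buffer control used to correct for heat of dilution. Each titration repeated at least twice.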

Assay [2] shares this test system. Nature of the assay: Binding affinity to N-terminally 6xHis-Smt3 tagged human Ube2T C86K/K91R/K95R mutant expressed in Escherichia coli by DSF method. The method in brief:
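Compound ranged from 5 μM to 5 mM. Samples heated from 25 to 95 °C at 1 °C/min with fluorescence read at each step. Melting temperature shift was the read-out.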
In general terms: In DSF a fluorescence change marks the thermal transition of the protein.

For assay [3] the test system is unchanged. Nature of the assay: Binding affinity to biotin labeled Ube2T C86K/K91R/K95R mutant (unknown origin) assessed as association and dissociation response at 2 uM by biolayer interferometry analysis. The method in brief:
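Bio-layer interferometry with compound at a lowest tested concentration of 2 μM. Association and dissociation responses were recorded.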
(In BLI a coated tip is dipped into the sample, and binding shifts an interference pattern.)

The target of assay [4] is Ubiquitin-like modifier-activating enzyme 1 (Homo sapiens) (UniProt P22314). In words: Inhibition of recombinant human E1 charging with ubiquitin at 20 to 100 uM after 10 mins in presence of ATP by coomassie staining based SDS PAGE analysis.
Assay [5] has as its system T1, Ubiquitin-conjugating enzyme E2 T (Homo sapiens), Q9NPD8 [C86K,K91R,K95R]. In words: Binding affinity to N-terminally 6xHis-Smt3 tagged Ub fused human Ube2T C86K/K91R/K95R mutant expressed in Escherichia coli at 1.5 mM by ITC method. In outline:
as §2
On the technique in general: Isothermal titration calorimetry measures the heat released or taken up as one component is titrated into another.

The target of assay [6] is T2, Ubiquitin-conjugating enzyme E2 T (Homo sapiens) (UniProt Q9NPD8).
T2 sequence (whole entry): T1 sequence (whole entry) with K86C, R91K, R95K
Nature of the assay: Binding affinity to human 15N-labelled C-terminal flexible tail lacking Ube2T (1 to 154 residues) (unknown origin) at 500 uM by NMR spectrocopy. The method in brief:
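[1H-15N]-HSQC spectra recorded on 50 μM 15N-Ube2T ΔC (residues 1-154) with compound added at 100, 300 and 500 μM. Read-out was weakening or loss of resonance peaks compared with the apo spectrum.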

Assay [7] deals with T1, Ubiquitin-conjugating enzyme E2 T (Homo sapiens), Q9NPD8 [C86K,K91R,K95R]. Nature of the assay: Binding affinity to N-terminally 6xHis-Smt3 tagged human Ube2T C86K/K91R/K95R mutant expressed in Escherichia coli in presence of EDTA by ITC method. The method in brief: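 ITC at 25 °C with stirring at 750 rpm, protein approx. 50 μM. Buffer was 100 mM Tris pH 8.0, 100 mM NaCl, 0.5 mM TCEP, plus 2 mM EDTA. Heat of dilution corrected by titrant-into-buffer control. Repeated at least twice.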

Assay [8] concerns the target T3, Ubiquitin-conjugating enzyme E2 T (Homo sapiens, UniProt Q9NPD8, C86K/K91R/K95R). Nature of the assay: Binding affinity to N-terminally 6xHis-Smt3 tagged human Ube2T C86K/K91R/K95R mutant expressed in Escherichia coli by ITC method. In outline:
as §2

The target in assay [9] is T2, Ubiquitin-conjugating enzyme E2 T (Homo sapiens). In words: Reversible binding affinity to human 15N-labelled C-terminal flexible tail lacking Ube2T (1 to 154 residues) at 100 to 500 uM measured after overnight dialysis by NMR spectrocopy. In outline:
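HSQC on 50 μM 15N-Ube2T ΔC with compound at 100, 300 and 500 μM. Compound was then removed by overnight dialysis in 50 mM potassium phosphate pH 6.8, 85 mM NaCl, 1 mM DTT. HSQC recorded again and compared with the apo peak positions.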

In assay [10] the target is T3, Ubiquitin-conjugating enzyme E2 T. The assay is described as §1. The method in brief: as §2

Ubiquitin-like modifier-activating enzyme 1 (Homo sapiens), sequence (P22314 whole entry, looked up, the tested form may be a part): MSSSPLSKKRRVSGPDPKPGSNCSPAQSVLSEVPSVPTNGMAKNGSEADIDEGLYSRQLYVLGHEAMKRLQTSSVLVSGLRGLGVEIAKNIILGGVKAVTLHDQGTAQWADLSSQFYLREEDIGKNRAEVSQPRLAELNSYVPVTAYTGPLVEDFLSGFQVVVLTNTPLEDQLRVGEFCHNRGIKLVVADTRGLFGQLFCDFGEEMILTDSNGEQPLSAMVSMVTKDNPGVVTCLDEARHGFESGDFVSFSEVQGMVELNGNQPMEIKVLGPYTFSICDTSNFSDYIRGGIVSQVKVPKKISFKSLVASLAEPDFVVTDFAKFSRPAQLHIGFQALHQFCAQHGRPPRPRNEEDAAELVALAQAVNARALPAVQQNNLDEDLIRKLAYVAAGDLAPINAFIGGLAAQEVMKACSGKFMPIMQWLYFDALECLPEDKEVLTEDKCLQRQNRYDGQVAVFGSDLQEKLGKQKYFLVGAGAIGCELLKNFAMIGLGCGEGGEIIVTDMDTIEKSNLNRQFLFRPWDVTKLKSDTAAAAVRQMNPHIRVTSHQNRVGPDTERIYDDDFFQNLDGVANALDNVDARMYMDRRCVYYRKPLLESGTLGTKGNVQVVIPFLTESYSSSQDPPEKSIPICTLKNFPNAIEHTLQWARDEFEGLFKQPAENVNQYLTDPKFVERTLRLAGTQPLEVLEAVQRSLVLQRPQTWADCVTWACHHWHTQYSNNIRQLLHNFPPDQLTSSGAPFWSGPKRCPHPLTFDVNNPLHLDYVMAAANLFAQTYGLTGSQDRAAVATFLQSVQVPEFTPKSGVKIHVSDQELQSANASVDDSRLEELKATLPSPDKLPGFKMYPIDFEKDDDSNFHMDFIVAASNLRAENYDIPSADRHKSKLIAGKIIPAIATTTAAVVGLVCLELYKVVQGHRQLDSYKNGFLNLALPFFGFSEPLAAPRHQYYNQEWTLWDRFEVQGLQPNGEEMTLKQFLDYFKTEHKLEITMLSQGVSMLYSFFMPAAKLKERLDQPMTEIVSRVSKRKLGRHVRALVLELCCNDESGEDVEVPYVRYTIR

`CC1CCN(c2ccc(C(=N)N)cn2)C1` (stereo not drawn): the outcome in assay [1] and in assay [2] was inactive.
On to `Cc1cc(C)n(-c2ccc(C(=N)N)cn2)n1`, for which the result in [3], in [6] and in assay [9] was Active. In addition, the inhibition entry in assay [4] is “inactive”. The result in [5] and in assay [7] was inactive. Moreover, the Kd came to 17.7 µM in [8] and 21.3 µM in [10]. The Activity entry in assay [2] is “Dose-dependent effect”.
In assay [8], `[Cl-].[Cl-].[Zn+2]` [ZINC CHLORIDE] yielded an equilibrium dissociation constant (Kd) of 15.7 µM. That is a double-digit micromolar value.
In the case of `N=C(N)c1ccc(N2CCCC2)nc1`, the Activity entry in assay [2] was “Dose-dependent effect”.
For the molecule `CC1CCCN1c1ccc(C(=N)N)cn1` (stereo not drawn), the result in assay [1] and in [2] was inactive.
As for `N=C(N)c1ccc(-n2cccn2)nc1`, in [2], the Activity result is “Dose-dependent effect”.
Regarding `N=C(N)c1ccc(N2CCCCC2)nc1`, the outcome in [1] and in [2] was inactive.
